Test results taken from ChEMBL document CHEMBL1143890, “Discovery of long-acting N-(cyanomethyl)-N-alkyl-L-prolinamide inhibitors of dipeptidyl peptidase IV” (Bioorg Med Chem, 2008).
Blank lines part the entries; values can stand above or below the molecule they belong to. The source made the active and inactive calls. No cut-off for these calls is given here.

Tests used:
Rattus norvegicus [1] = species: Rattus norvegicus; assay: animal or person; conditions: Sprague-Dawley, Plasma, po, 6 h, read-out: Inhibition
Dipeptidyl peptidase 8 = Dipeptidyl peptidase 8 (Homo sapiens, UniProt Q6V1X1); assay: Inhibition of human DPP8
Dipeptidyl peptidase 8, sequence (Q6V1X1 whole entry): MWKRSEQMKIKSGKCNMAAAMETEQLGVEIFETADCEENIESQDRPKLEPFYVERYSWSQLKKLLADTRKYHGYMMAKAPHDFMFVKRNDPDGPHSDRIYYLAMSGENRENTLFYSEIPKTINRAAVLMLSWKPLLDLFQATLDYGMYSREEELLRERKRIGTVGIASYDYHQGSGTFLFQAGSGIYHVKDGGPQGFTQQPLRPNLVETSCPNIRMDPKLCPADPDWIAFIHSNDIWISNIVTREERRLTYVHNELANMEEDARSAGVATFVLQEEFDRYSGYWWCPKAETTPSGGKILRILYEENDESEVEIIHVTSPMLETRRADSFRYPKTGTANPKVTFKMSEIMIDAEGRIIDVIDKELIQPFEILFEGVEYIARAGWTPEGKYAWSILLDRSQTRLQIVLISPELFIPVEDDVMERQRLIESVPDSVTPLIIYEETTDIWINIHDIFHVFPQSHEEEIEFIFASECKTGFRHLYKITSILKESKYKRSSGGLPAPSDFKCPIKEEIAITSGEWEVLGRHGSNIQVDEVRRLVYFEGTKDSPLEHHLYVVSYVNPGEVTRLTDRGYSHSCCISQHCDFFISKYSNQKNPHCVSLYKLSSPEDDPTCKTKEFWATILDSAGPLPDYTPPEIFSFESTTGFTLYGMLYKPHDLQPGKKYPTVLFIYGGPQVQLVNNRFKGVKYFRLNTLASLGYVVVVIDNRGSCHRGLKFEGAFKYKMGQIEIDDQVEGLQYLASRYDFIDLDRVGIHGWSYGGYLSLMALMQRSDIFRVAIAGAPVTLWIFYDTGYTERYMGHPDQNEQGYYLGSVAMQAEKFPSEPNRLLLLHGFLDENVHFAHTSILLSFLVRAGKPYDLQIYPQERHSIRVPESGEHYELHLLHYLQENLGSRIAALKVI

Rattus norvegicus [2] = assay: Ex vivo inhibition of DPP4 in Sprague-Dawley rat plasma at 0.3 mg/kg, po after 9 hrs; format: functional
Method in brief: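 Male Sprague–Dawley rats, 6–7 weeks old, fasted at least 8 h, then given a single oral dose of 0.3 mg/kg in 0.5% methyl cellulose. Jugular vein blood was drawn before dosing and at 0.25–9 h after. Plasma was mixed with Gly-Pro-AMC (added as a 60 µM solution). The initial rate over the first 15 min was read at 37 °C (ex 355/em 460 nm). Inhibition is expressed as % of basal activity.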

Rattus norvegicus [3] = assay: Reduction of glucose level in Sprague-Dawley rat plasma at 1 mg/kg, po after 7 hrs by multiple glucose tolerance test; format: functional, organism-based; set-up: dose 1 mg/kg
Method in brief: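 Male SD rats (364–473 g), fasted at least 20 h, were dosed orally at −0.5 h with 1 mg/kg or with vehicle (0.5% methyl cellulose). Oral glucose, 1 g/kg, was given at 0 and 6 h. Tail vein plasma was taken at −0.08 to 8 h, stored at −80 °C, and assayed by glucose oxidase-peroxidase. Results are mean ± SEM (n = 7), compared with vehicle by Student's t test.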

SMILES: CC[C@@H]1N[C@H](C(=O)N2CCC[C@H]2C#N)C[C@@H]1C(=O)N(C)C
inhibition in vivo at 0.3 mg/kg (Rattus norvegicus [1]): 45%

SMILES: CCN(CC#N)C(=O)[C@@H]1C[C@H](C(=O)N2Cc3ccccc3C2)[C@H](C)N1
inhibition in vivo at 0.3 mg/kg (Rattus norvegicus [1]): 64%

IC50 (Dipeptidyl peptidase 8): > 100 µM
SMILES: C[C@@H]1N[C@H](C(=O)N(C)CC#N)C[C@@H]1C(=O)N(C)C
inhibition in vivo at 0.3 mg/kg (Rattus norvegicus [1]): 55%

SMILES: CCN(CC#N)C(=O)[C@@H]1C[C@H](C(=O)N2CCCC2)[C@H](C)N1
inhibition in vivo at 0.3 mg/kg (Rattus norvegicus [1]): 53%

SMILES: CCN(CC#N)C(=O)[C@@H]1C[C@H](C(=O)N2CCCCC2)[C@H](C)N1
inhibition in vivo at 0.3 mg/kg (Rattus norvegicus [1]): 60%

SMILES: C=CCN(CC#N)C(=O)[C@@H]1C[C@H](C(=O)N(C)C)[C@H](C)N1
inhibition in vivo at 0.3 mg/kg (Rattus norvegicus [1]): 19%

SMILES: C[C@@H]1N[C@H](C(=O)N2CCC[C@H]2C#N)C[C@@H]1C(=O)N(C)C
inhibition in vivo at 0.3 mg/kg (Rattus norvegicus [2]): 83% | inhibition in vivo at 0.3 mg/kg (Rattus norvegicus [1]): 89%

SMILES: CCN(CC#N)C(=O)[C@@H]1C[C@H](C(=O)N2CCOCC2)[C@H](C)N1
inhibition in vivo at 0.3 mg/kg (Rattus norvegicus [1]): 65%

SMILES: C[C@@H]1N[C@H](C(=O)N(CC#N)C2CC2)C[C@@H]1C(=O)N(C)C
inhibition in vivo at 0.3 mg/kg (Rattus norvegicus [1]): 29%

SMILES: C[C@@H]1N[C@H](C(=O)N2CCC[C@H]2C#N)C[C@@H]1CC(=O)N(C)C
inhibition in vivo at 0.3 mg/kg (Rattus norvegicus [1]): 40%

SMILES: C#CCN(CC#N)C(=O)[C@@H]1C[C@H](C(=O)N(C)C)[C@H](C)N1
inhibition in vivo at 0.3 mg/kg (Rattus norvegicus [1]): 18%

IC50 (Dipeptidyl peptidase 8): > 100 µM
SMILES: CCN(CC#N)C(=O)[C@@H]1C[C@H](C(=O)N(C)C)[C@H](C)N1
inhibition in vivo at 0.3 mg/kg (Rattus norvegicus [2]): 62% | Activity (Rattus norvegicus [3]): Active | inhibition in vivo at 0.3 mg/kg (Rattus norvegicus [1]): 73%

SMILES: CCN(CC#N)C(=O)[C@@H]1C[C@H](C(=O)NCc2ccccc2)[C@H](C)N1
inhibition in vivo at 0.3 mg/kg (Rattus norvegicus [1]): 31%
